In ChEMBL document CHEMBL1149787, “Synthesis and cannabinoid activity of 1-substituted-indole-3-oxadiazole derivatives: novel agonists for the CB1 receptor” (Eur J Med Chem, 2008):
The source made the active and inactive calls. The rule behind the calls is not given here.

Key:
[1] = molecular target: Cannabinoid receptor 1 (Mus musculus) (UniProt P47746); assay: Agonist activity at CB1 receptor in electrically-stimulated Swiss mouse vas deferens; type: functional, tissue-based
In short: (§1)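 Electrically stimulated mouse vas deferens. Prostatic end tied between parallel field electrodes, epididymal end attached to an isometric force transducer. Tissue stretched by 0.5 g force, equilibrated 10 min, then stimulated with trains of three pulses (4 Hz, 0.5 ms, 100 V) every 20 s. Effect taken as % decrease of pre-drug twitch force; single concentrations expressed relative to vehicle.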

[2] = molecular target: T1, Cannabinoid receptor 2 (Rattus norvegicus) (UniProt Q9QZN9); assay: (§2) Displacement of [3H]WIN-55212-2 from CB2 receptor in Sprague-Dawley rat spleen membrane; type: cell membranes
T1 sequence (whole entry): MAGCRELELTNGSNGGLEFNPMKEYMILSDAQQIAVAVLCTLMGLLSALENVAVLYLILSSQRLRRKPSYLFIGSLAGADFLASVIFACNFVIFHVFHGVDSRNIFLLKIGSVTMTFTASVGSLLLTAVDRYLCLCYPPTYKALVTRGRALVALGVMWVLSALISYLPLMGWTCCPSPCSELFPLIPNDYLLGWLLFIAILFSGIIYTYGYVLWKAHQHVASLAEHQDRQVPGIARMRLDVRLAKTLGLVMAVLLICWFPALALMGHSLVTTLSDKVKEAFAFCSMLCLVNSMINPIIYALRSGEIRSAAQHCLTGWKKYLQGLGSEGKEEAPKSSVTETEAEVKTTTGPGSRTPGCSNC

[3] = molecular target: Cannabinoid receptor 1 (Mus musculus) (UniProt P47746); assay: Agonist activity at CB1 receptor in electrically-stimulated Swiss mouse vas deferens at 1.0 uM; type: functional, tissue-based; in short: as §1
[4] = molecular target: Cannabinoid receptor 1 (Rattus norvegicus) (UniProt P20272); assay: (§3) Displacement of [3H]SR141716A from CB1 receptor in Sprague-Dawley rat cerebellum membrane; type: tissue-based
Cannabinoid receptor 1 [5] = molecular target: Cannabinoid receptor 1 (Rattus norvegicus, UniProt P20272); assay: as §3; type: tissue-based
[6] = molecular target: T1, Cannabinoid receptor 2 (Rattus norvegicus); assay: Displacement of [3H]WIN-55212-2 from CB2 receptor in Sprague-Dawley rat spleen membrane at 10 uM; type: cell membranes
In short: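 Spleen membranes from Sprague Dawley rats (supernatant spun at 23,800g, pellet kept) in tris-HCl pH 7.4 with MgCl2 and EGTA. 30.0 µg protein per tube with 1.0 mg/mL BSA, 0.2 nM [3H]WIN-55,212-2 and test drug, triplicate, 30 °C for 90 min. Nonspecific binding defined with 1.0 µM unlabelled WIN-55,212-2. Filtration, scintillation counting, nonlinear regression; means of at least four estimates.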

Cannabinoid receptor 2 [7] = molecular target: T2, Cannabinoid receptor 2 (Rattus norvegicus, UniProt Q9QZN9); assay: as §2; type: cell membranes
T2 sequence (Q9QZN9 whole entry): T1 sequence (whole entry)

[8] = Selectivity for CB2 receptor over CB1 receptor
Cannabinoid receptor 1 [9] = molecular target: Cannabinoid receptor 1 (Homo sapiens, UniProt P21554); assay: Agonist activity at CB1 receptor; type: functional
Cannabinoid receptor 2 [10] = molecular target: Cannabinoid receptor 2 (Homo sapiens, UniProt P34972); assay: Activity at CB2 receptor
Chain of Cannabinoid receptor 2 (Homo sapiens, UniProt P34972) (P34972 whole entry): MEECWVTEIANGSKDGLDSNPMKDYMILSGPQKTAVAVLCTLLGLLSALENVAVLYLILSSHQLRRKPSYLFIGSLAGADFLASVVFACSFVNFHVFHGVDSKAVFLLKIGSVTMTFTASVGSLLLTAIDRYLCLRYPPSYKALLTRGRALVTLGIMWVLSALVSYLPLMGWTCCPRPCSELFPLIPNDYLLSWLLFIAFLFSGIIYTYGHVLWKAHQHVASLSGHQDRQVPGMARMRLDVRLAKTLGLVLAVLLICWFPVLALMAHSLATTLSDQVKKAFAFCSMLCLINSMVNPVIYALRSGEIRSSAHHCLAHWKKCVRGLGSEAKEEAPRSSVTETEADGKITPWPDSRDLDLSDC

Chain of Cannabinoid receptor 1 (Mus musculus) (P47746 whole entry): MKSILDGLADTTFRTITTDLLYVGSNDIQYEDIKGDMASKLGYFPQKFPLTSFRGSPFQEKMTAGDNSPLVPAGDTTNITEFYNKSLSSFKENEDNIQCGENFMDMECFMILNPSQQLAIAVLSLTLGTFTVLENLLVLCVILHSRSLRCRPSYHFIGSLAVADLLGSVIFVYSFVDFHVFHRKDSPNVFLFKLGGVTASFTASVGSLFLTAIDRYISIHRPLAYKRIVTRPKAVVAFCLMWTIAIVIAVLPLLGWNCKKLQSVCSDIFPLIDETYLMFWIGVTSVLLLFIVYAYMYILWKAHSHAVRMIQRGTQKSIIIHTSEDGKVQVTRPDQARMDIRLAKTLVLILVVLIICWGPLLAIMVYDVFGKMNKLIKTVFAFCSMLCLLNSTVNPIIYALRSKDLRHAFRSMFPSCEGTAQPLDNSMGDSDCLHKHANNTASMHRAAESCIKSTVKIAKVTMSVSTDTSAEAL
Chain of Cannabinoid receptor 1 (Rattus norvegicus, UniProt P20272) (P20272 whole entry): as the sequence (P47746 whole entry) above, with D95E counted along it
Chain of Cannabinoid receptor 1 (Homo sapiens, UniProt P21554) (P21554 whole entry): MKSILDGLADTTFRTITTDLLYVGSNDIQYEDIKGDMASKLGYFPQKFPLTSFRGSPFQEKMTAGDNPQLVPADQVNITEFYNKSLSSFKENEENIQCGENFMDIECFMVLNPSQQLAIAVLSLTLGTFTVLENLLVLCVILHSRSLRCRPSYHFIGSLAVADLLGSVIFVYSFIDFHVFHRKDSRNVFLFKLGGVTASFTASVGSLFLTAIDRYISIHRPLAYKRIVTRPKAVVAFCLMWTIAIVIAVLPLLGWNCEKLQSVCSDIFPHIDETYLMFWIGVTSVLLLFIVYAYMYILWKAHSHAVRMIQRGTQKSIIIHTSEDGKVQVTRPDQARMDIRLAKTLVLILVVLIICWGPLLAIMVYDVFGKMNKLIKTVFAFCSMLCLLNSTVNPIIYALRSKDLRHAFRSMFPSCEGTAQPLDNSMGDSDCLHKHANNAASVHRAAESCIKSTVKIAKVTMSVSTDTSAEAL
Chain of Cannabinoid receptor 1 (Rattus norvegicus) (P20272 whole entry): as the sequence (P47746 whole entry) above, with D95E counted along it

| SMILES | inhibition [3] [%] | IC50 (Cannabinoid receptor 1 [5]) [µM] | further results |
| --- | --- | --- | --- |
| c1ccc(Cc2noc(-c3cn(CCN4CCCC4)c4ccccc34)n2)cc1 | – | – | agonist potency (pEC50) [1]: 7.2 |
| O=C(Cn1cc(-c2nc(Cc3ccccc3)no2)c2ccccc21)N1CCOCC1 | 17 | – | Activity [2]: inactive |
| O=C(Cn1cc(-c2nc(Cc3ccccc3Cl)no2)c2ccccc21)N1CCOCC1 | – | – | Activity [4]: inactive |
| CCCCCn1cc(-c2nc(Cc3ccccc3)no2)c2ccccc21 | 100 | 8.8 | – |
| c1ccc2cc(Cc3noc(-c4cn(CCN5CCCC5)c5ccccc45)n3)ccc2c1 | 78.6 | – | – |
| O=C(O)CCCCn1cc(-c2nc(Cc3ccc4ccccc4c3)no2)c2ccccc21 | 53.6 | – | – |
| CCOC(=O)CCCCn1cc(-c2nc(Cc3ccc4ccccc4c3)no2)c2ccccc21 | 41.6 | – | – |
| c1ccc2cc(Cc3noc(-c4cn(CCN5CCOCC5)c5ccccc45)n3)ccc2c1 | 95.6 | – | – |
| c1ccc(-c2ccc(-c3noc(-c4cn(CCN5CCOCC5)c5ccccc45)n3)cc2)cc1 | 11.4 | 1.52 | inhibition [6]: 14% |
| c1ccc(Cc2noc(-c3cn(CCN4CCOCC4)c4ccccc34)n2)cc1 | – | 2.62 | IC50 (Cannabinoid receptor 2 [7]): 1.1 µM; agonist potency (pEC50) [1]: 7 |
| COc1ccc2c(c1)c(CCN1CCOCC1)c(C)n2C(=O)c1cccc(Cl)c1Cl | – | – | Selectivity ratio [8]: 160 |
| c1ccc(CCc2noc(-c3cn(CCN4CCOCC4)c4ccccc34)n2)cc1 | 90 | 6.8 | – |
| COc1ccc(Cc2noc(-c3cn(CCN4CCOCC4)c4ccccc34)n2)cc1 | 39.2 | – | – |
| CC(=O)Oc1cn(CCN2CCOCC2)c2ccccc12 | 81.8 | – | – |
| COc1ccc(C(=O)c2c3n(c4ccccc24)C(CN2CCOCC2)CC3)cc1 (stereo unspecified) | – | – | IC50 (Cannabinoid receptor 1 [9]): 0.00032 µM |
| c1ccc(Cc2noc(-c3cn(CCN4CCCCC4)c4ccccc34)n2)cc1 | – | 5.6 | agonist potency (pEC50) [1]: 5.6 |
| O=C(Cn1cc(-c2nc(-c3ccccc3)no2)c2ccccc21)N1CCOCC1 | -5.29 | – | Activity [2]: inactive |
| CCCCC(C)(C)c1cc(O)c2c(c1)OC(C)(C)[C@H]1CC=C(CO)C[C@H]21 | – | 3.22 | – |
| c1ccc(-c2noc(-c3cn(CCN4CCOCC4)c4ccccc34)n2)cc1 | – | 0.25 | IC50 (Cannabinoid receptor 2 [7]): 4.03 µM; agonist potency (pEC50) [1]: 6.47 |
| COc1ccc(C(=O)c2c(C)n(CCN3CCOCC3)c3ccccc23)cc1 [PRAVADOLINE] | – | – | IC50 (Cannabinoid receptor 1 [9]): 0.453 µM |
| Brc1ccc(Cc2noc(-c3cn(CCN4CCOCC4)c4ccccc34)n2)cc1 | 58 | 6.2 | – |
| O=C(c1nc(Cc2ccccc2)no1)c1cn(CCN2CCOCC2)c2ccccc12 | 22.4 | – | – |
| c1csc(Cc2noc(-c3cn(CCN4CCOCC4)c4ccccc34)n2)c1 | 81 | 6.8 | – |
| c1ccc(Cc2noc(-c3cn(CCN4CCOCC4)cn3)n2)cc1 | 46.8 | – | Activity [4]: inactive |
| Clc1ccccc1Cc1noc(-c2cn(CCN3CCOCC3)c3ccccc23)n1 | 95 | 7.4 | – |
| Cc1c(CCN2CCOCC2)c2ccccc2n1C(=O)c1cccc2ccccc12 | – | – | Ki (Cannabinoid receptor 2 [10]): 0.0085 µM; Selectivity ratio [8]: 160 |
| O=C(c1nc(-c2ccccc2)no1)c1cn(CCN2CCOCC2)c2ccccc12 | 44.3 | – | Activity [2]: inactive |
| O=C1NC(Cn2cc(-c3nc(Cc4ccccc4)no3)c3ccccc32)CO1 (stereo unspecified) | 15.8 | 6.1 | – |
